Screening data deposited in PubChem BioAssay by Columbia University Molecular Screening Center.
Insulin prom act: TRM-6 insulin promoter activation | hit rate 0.81% among 130,000 | TRM-6 cells (human fetal islet line), insulin promoter eGFP reporter, imaging; plate-scaled: unstimulated 0, stimulated control 100 | activation, % at 2 µM;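 active = activation at 2 µM above a set limit, confirmed on inspection of the cell images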;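 note: share of cells whose green reporter signal exceeds an intensity cutoff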
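test system = TRM-6 insulin promoter–eGFP reporter cells | benchmarks = stimulated versus unstimulated wells as plate controls | read-out basis = percent cells above green-intensity threshold, converted to percent activation versus plate controls | detection = fixed-cell fluorescence microscopy, eGFP plus Hoechst | incubation = tamoxifen pre-incubation 15 h overnight, then compound exposure 48 h at 37 °C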
The depositor's hits bear a star; [ ] = another dose, or the depositor's remark. This is one part of a sample in which hits are shown more often than they occur.

SMILES	Insulin prom act
COc1ccc(C(=O)Cc2nnc(C)s2)cc1	7
COc1ccccc1CC(=O)Nc1cc(Cl)ccc1O	-5
Cc1nn(-c2cc(N3CCCC3)ccc2[N+](=O)[O-])c(=O)c2ccccc12	134*
CCN(CC)C1=NC=CC(c2ccccc2)=CC1C (configuration not stated)	3
CCOC(=O)NC(=S)Nc1c(C)n(C)n(-c2ccccc2)c1=O	0
CCOC(=O)C(C)On1c(SC(C)C(=O)OCC)nc2ccccc2c1=O (configuration not stated)	76*
CCC(C)(C)NC(=O)C(c1ccc(OC)cc1)N(Cc1cccs1)C(=O)CCC(=O)Nc1cc(C)on1 (configuration not stated)	600*
CCOC(=O)c1c(NC(=O)COC(=O)CNC(=O)c2ccco2)sc(C(C)=O)c1C	-5
Cc1cccc(-c2cc(C(=O)Nc3ccc4c(c3)OCCO4)c3ccccc3n2)c1	-3
COc1cc(/C=N/Nc2nc3ccccc3o2)cc(OC)c1O	114
CCN=C1SC(C(=O)Nc2cccc(Br)c2)CC(=O)N1CC (configuration not stated)	0
O=c1c(-c2cc3ccccc3o2)[n+]([O-])c2ccccc2n1OCc1ccccn1	-5
O=C(NCCCn1ccnc1)C(=O)NCc1ccccc1	-3
COc1ccc(-c2nc3cc(NC(=O)Cc4ccc(OC)c(OC)c4)ccc3o2)cc1	-6
O=C(CN1CCCc2ccccc21)NCCc1ccc(Cl)cc1	300*
O=C(CCCOc1ccc(Cl)cc1)Nc1cccc(C(=O)O)c1	6
C/C(CCN1CCc2nc(-c3ccccc3)c(-c3ccccc3)cc2C1)=N\O[C@@H](C)c1cn([C@H](CO)Cc2ccccc2)nn1	-5
N#CC1=C(SCc2ccccc2Cl)NC(=O)C(C(N)=O)C1 (configuration not stated)	9
Cc1cccc(NC(=O)C(=O)NCc2ccc3c(c2)OCO3)c1C	-5
C=CCOC(=O)C1=C(C)NC(C)=C(C(=O)OCC=C)C1c1cn(-c2ccccc2)nc1-c1ccco1	106
CC(=O)c1c(C)[nH]c(C(=O)CSc2nnc(C)s2)c1C	0
CC(C)(C)c1cc(C(=O)N2CCN(c3ncccn3)CC2)ccn1	-64
O=C(c1cccn2c(=O)c3cc(Cl)ccc3nc12)N1CCN(Cc2ccc3c(c2)OCO3)CC1	-9
COC(=O)C1=C(C)N(c2cccc(C(C)=O)c2)C(=O)C1	475*
CCP(=O)(c1ccccc1)C(C)(C)O (configuration not stated)	7
SMILES	Insulin prom act
COc1ccc(NC(=O)CSc2ccc3c4c(cccc24)C(=O)c2ccccc2-3)cc1	111
Nc1nonc1NC(=O)CSc1nc2ccccc2s1	4
COCCNC(=O)CSc1nc2ccccc2c(=O)n1CCC(=O)N1CCN(c2ccccc2)CC1	0
CCN(CC)c1ccc2cc(-c3nc(-c4ccc(OC)cc4)cs3)c(=O)oc2c1	223*[fluoresces]
NNC(=O)c1cc(Br)cs1	-8
Cc1ccc2nc(N/C(N)=N/S(=O)(=O)c3ccc([N+](=O)[O-])cc3)nc(C)c2c1	-4
CCc1nc2sc3c(c2c(=O)o1)CCCC3	-7
COc1ccccc1NC(=O)CCC(=O)OCc1ccc(Cl)cc1	0
CC(=O)N1CCC2(CC1)CC(=O)c1cc(OCC(=O)N3CCOCC3)ccc1O2	-6
Cc1ccc(SC(C)C(=O)NCC(C)C)cc1 (configuration not stated)	519*
COc1ccc(C/C(N)=N/OC(C)=O)cc1OC	8
CSc1nn2c(C)c(C)c(C)nc2c1C#N	322*
O=[N+]([O-])c1ccc(/C=C/C2=NN(c3ccccc3)C(c3ccco3)C2)cc1 (configuration not stated)	285*[fluoresces]
Cc1ccc(C(=O)c2cc([N+](=O)[O-])ccc2N2CCCCC2)c(C)c1	148
COc1ccc(CCn2nnnc2C(C(C)C)N2CCN(c3ncccn3)CC2)cc1OC (configuration not stated)	170*
N#CC1=C(N)Oc2n[nH]c(-c3cccs3)c2C1c1ccsc1 (configuration not stated)	324
COC(=O)Cc1cc(=O)[nH]c(/N=C(\N)Nc2ccccc2C)n1	181
CCOC(=O)c1sc2nc(C)c3c(c2c1N)CC(C)(C)OC3	-9
Cc1ccc(CNC(=O)Cn2nnc3ccccc3c2=O)cc1	-8
CCc1cc2c(SCC(=O)c3ccc(Cl)s3)ncnc2s1	-7
COc1cccc(-c2csc3nc[nH]c(=O)c23)c1	-89
COC(=O)CCN(C(=O)c1cc([N+](=O)[O-])cc([N+](=O)[O-])c1)c1ccccn1	0
COc1cccc(NC(=O)Cc2ccccc2)c1	-73
O=C(CSc1nnc(-c2ccncc2)n1-c1ccc(Cl)cc1)NCc1cccs1	-8
CCN(CCn1cccn1)C(=O)CCc1nnc(C2(c3ccc(Cl)cc3)CCC2)o1	5
SMILES	Insulin prom act
CCn1c(SCC(=O)c2[nH]c(C)c(C(C)=O)c2C)nnc1-c1ccccc1	0
Cc1nc(N)c(C#N)c(-c2ccccc2)c1C	0
CN(C)CCCn1c(NCc2ccc3c(c2)OCO3)nc2ccccc21	-7
C=CCn1c(CCNC(=O)c2cccs2)nnc1SCC(=O)Nc1cccc(Cl)c1C	4
Clc1ccc(SCCCCN2CCNCC2)cc1	-7
COc1ccc(Cl)cc1NC(=O)CSc1nnc(Cn2c(=O)sc3ccccc32)n1C	-25
CCn1c(SCC(=O)N2CCCC(C)C2)nnc1-c1ccc(S(=O)(=O)N2CCN(C)CC2)cc1 (configuration not stated)	81*
CC(=O)c1cccc(NC(=O)N2CCCC2C(=O)NCc2ccc3c(c2)OCO3)c1 (configuration not stated)	8
CCOc1cc(CNCC2CCCN2CC)cc(Cl)c1OC (configuration not stated)	345*
O=C(N/N=C/c1cccs1)[C@H]1C[C@@H]1c1ccccc1	0
COc1ccc(C(=O)N2CCCC(c3ccccc3)C2)cc1 (configuration not stated)	136*
COc1ccc(-c2noc(CCC(=O)NCc3cccnc3)n2)cc1OC	0
Cc1ccc(C(=O)NCCCN2CCOCC2)o1	7
CC(c1ccccc1)N1C(=O)c2ccc(C(=O)NCc3ccco3)cc2C1=O (configuration not stated)	440*
O=C1c2ccccc2C(=O)N1OCCOCCOCCBr	3
CCc1nnc(NC(=O)c2ccc3c(c2)C(=O)N(CC)C3=O)s1	0
Cc1ccc2c(CC(=O)NC3CCCc4ccccc43)coc2c1 (configuration not stated)	108
